Hck-Nef inh – human Hck-Nef kinase inhibition; P08631; Recombinant Hck-YEEI plus Nef, Z-Lyte FRET kinase assay; inhibition, % at 20 µM; 220,000 compounds, 0.68% hits;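 active = Hck-Nef kinase inhibition above about 50%, limit read from the data; inactive = inhibition below that limit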;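 note: 0% = DMSO with Hck plus Nef and 100% = Hck alone without Nef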
Runt-CBFb FRET – blocks binding of human RUNX1 Runt domain to CBFb | inhibition, % at 20 µM | AID 1496 | Cerulean-Runt/Venus-CBFb FRET ratio 530/480, 1 h | 220,000 compounds, 0.46% hits | Q01196+Q13951;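 active = inhibition over about 50% at 20 µM in the single-dose screen, limit read from the data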;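 note: 0% = DMSO wells and 100% = excess unlabeled CBFb competitor control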
Target sequence (Q01196 whole entry, looked up, the tested form may be a part): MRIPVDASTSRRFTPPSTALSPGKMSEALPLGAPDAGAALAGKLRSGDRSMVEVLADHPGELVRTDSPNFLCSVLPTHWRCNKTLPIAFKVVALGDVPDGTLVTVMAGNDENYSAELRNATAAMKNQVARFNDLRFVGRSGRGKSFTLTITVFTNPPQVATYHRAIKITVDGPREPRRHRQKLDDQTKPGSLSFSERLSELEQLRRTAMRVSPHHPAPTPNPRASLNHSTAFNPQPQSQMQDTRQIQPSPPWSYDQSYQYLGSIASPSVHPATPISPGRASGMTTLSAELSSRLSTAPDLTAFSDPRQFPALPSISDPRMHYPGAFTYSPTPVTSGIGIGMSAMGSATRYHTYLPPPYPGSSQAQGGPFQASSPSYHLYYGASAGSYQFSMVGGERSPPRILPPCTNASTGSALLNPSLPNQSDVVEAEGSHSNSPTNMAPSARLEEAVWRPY
Target sequence (Q13951 whole entry, looked up, the tested form may be a part): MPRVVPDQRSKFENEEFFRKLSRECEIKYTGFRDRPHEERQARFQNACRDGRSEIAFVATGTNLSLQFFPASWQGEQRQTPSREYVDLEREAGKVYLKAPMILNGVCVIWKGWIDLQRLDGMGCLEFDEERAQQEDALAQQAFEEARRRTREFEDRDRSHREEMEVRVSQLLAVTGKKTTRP
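Measured by: fluorescence energy transfer, 422 nm excitation, 530/480 nm emission; Assay system: Cerulean-Runt domain; Medium: Tris pH 7.5 buffer with BSA; Measure: loss of energy transfer signal; Controls: 5 µM unlabeled CBFb as full-inhibition high control; Incubation: protein complex preformed 1 h, compound exposure 1 h, room temperature, dark.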
RanGTP-Impb inh – inhibitors of RanGTP-importin-beta interaction, primary screen, biochemical, FRET, CFP-Ran, YFP-importin-beta, homogeneous; cell-free CFP-Ran/YFP-importin-beta FRET ratio; inhibition, % (no concentration beside the values); 300,000 compounds, 1.1% hits;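 active = more than half of the replicate wells show a fall in the fluorescence ratio signal beyond about 16%, limit read from the data, passing the limit was not always enough; inconclusive = exactly half of the replicate wells pass the set limit; inactive = fewer than half of replicates pass the limit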;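 note: 0% = DMSO wells and 100% = Ran loaded with GDP instead of GTP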
CaV13 ICDI inh – Primary screen for inhibitors of IQ motif and Ca2+-dependent inactivation inhibitor domain binding in CACNA1D, Förster resonance energy transfer in living cells, …; HEK cells, CFP/YFP FRET ICDI-IQ, plate reader, 10 min; percent FRET-ratio fall versus neutral wells; inhibition, % at 12.3 µM; 340,000 compounds, 0.098% hits;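 active = mean replicate inhibition of at least 30% and at least 1% of replicates passing that level; inconclusive = only one of the two criteria is met; inactive = neither criterion is met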;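 note: 0% = median of the neutral control wells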
Runt-SMMHC FRET – blocks binding of human RUNX1 Runt domain to CBFb-SMMHC. Q01196+Q13951. Cerulean-Runt/Venus-CBFb-SMMHC FRET ratio 530/480, 1 h. inhibition, % at 20 µM. 220,000 compounds, 0.74% hits. AID 1434;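 active = mean inhibition across duplicate retests at 20 µM reaching about 50%, limit read from the data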;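 note: 0% = DMSO wells and 100% = wells with excess untagged CBFb-SMMHC; inhibitors lower the FRET ratio by blocking Runt binding to CBFb-SMMHC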
Runt-CBFb TRFRET – Runt-CBFb binding inhibition. inhibition, % at 20 µM. AID 1502. 480 compounds, 20% hits. shares compounds with Runt-CBFb FRET. TR-FRET RUNX1 Runt domain-CBFb binding; in the data active = inhibition above about 40%
* marks the source's active call; other numbers are inactive results. Shown are actives, neighbours in structure and some others; about 1.5% of the full set was active somewhere.

What do the screens show for `Cc1nn(C)c(C)c1NC(=O)CSc1nc(-c2ccccc2F)nc2c1cnn2-c1ccccc1`?
CaV13 ICDI inh: 7

How did CC(C)c1nn2c(N)c(/C=C3\C=Nc4ccccc43)c(=O)nc2s1 do in these assays?
Hck-Nef inh: 28; Runt-CBFb FRET: 2; RanGTP-Impb inh: inconclusive; CaV13 ICDI inh: -4; Runt-SMMHC FRET: 17

What do the screens show for `COc1ccc(OC)c(C2C(C#N)=C(N)Oc3cc(C)[nH]c(=O)c32)c1` (stereo unspecified)?
Hck-Nef inh: -25; Runt-CBFb FRET: 3; RanGTP-Impb inh: -3; CaV13 ICDI inh: -5; Runt-SMMHC FRET: -9

Results for O=C1C(O)CC2c3ccccc3CC3(CCCC3)N12 (stereo unspecified) ?
Hck-Nef inh: 3; Runt-CBFb FRET: 58*; RanGTP-Impb inh: -2; CaV13 ICDI inh: -4; Runt-SMMHC FRET: 2; Runt-CBFb TRFRET: 28

Results for CCOC(=O)c1c(NC(=O)c2cccs2)sc2c1CCN(C(=O)OCC)C2 ?
Hck-Nef inh: 2; Runt-CBFb FRET: -2; RanGTP-Impb inh: -3; Runt-SMMHC FRET: 1

Results for O=C(C1CC=CCC1)N1CCCCCC1 (stereo unspecified) ?
CaV13 ICDI inh: -6

How did c1ccc(-c2csc(NNC3=NCCCCC3)n2)cc1 do in these assays?
Hck-Nef inh: 11; Runt-CBFb FRET: 51*; RanGTP-Impb inh: -4; Runt-SMMHC FRET: 52; Runt-CBFb TRFRET: 44*

Results for CCCCn1c(CCC)nc([N+](=O)[O-])c1Sc1ccc(Cl)cn1 ?
Hck-Nef inh: 2; Runt-CBFb FRET: -2; RanGTP-Impb inh: 0; CaV13 ICDI inh: -9; Runt-SMMHC FRET: -6

What do the screens show for `COc1cccc(CN2CCN(Cc3cc4ccccc4[nH]3)CC2CCO)c1` (stereo unspecified)?
Hck-Nef inh: 14; Runt-CBFb FRET: 2; RanGTP-Impb inh: 9; CaV13 ICDI inh: -6; Runt-SMMHC FRET: 4

What do the screens show for `O=C(Nc1ccccc1)C1=C(c2ccccc2)S(=O)(=O)CCS1(=O)=O`?
Hck-Nef inh: 18; Runt-CBFb FRET: 52*; RanGTP-Impb inh: -1; CaV13 ICDI inh: 3; Runt-SMMHC FRET: 44; Runt-CBFb TRFRET: 23

How did Cc1ccc2nc3c(cc2c1)c(NC(=O)c1ccccn1)nn3CC(C)C do in these assays?
Hck-Nef inh: 21; Runt-CBFb FRET: 53*; RanGTP-Impb inh: 116*; CaV13 ICDI inh: 4; Runt-SMMHC FRET: 90*; Runt-CBFb TRFRET: 33

Results for CCOC(=O)CC(=O)CSc1nc(CC)c(C)cc1C#N ?
Hck-Nef inh: 9; Runt-CBFb FRET: 53*; RanGTP-Impb inh: 3; CaV13 ICDI inh: -4; Runt-SMMHC FRET: 32; Runt-CBFb TRFRET: -82

Results for Cc1cccn2c(=O)c3cc(C#N)c(=N)n(Cc4ccncc4)c3nc12 ?
Hck-Nef inh: -1; Runt-CBFb FRET: 70*; RanGTP-Impb inh: 74*; Runt-SMMHC FRET: 130*; Runt-CBFb TRFRET: -4

How did COC(=O)C1=C(C)NC2=C(C(=O)CC(C)(C)C2)C1c1ccsc1 (stereo unspecified) do in these assays?
Hck-Nef inh: 32; Runt-CBFb FRET: 7; RanGTP-Impb inh: 3; CaV13 ICDI inh: -2; Runt-SMMHC FRET: 20

Results for Oc1cc(-n2cccn2)c(O)cc1-n1cccn1 ?
Hck-Nef inh: -148; Runt-CBFb FRET: 53*; RanGTP-Impb inh: 8; CaV13 ICDI inh: -4; Runt-SMMHC FRET: 100*; Runt-CBFb TRFRET: 8

What do the screens show for `CC(C)C(=O)N(c1ccc2oc(=O)sc2c1)S(=O)(=O)c1cccs1`?
Hck-Nef inh: 0; Runt-CBFb FRET: 58*; RanGTP-Impb inh: 0; CaV13 ICDI inh: -5; Runt-SMMHC FRET: 37; Runt-CBFb TRFRET: 38

What do the screens show for `CNC(=O)/C(C#N)=C/c1c(N2CC(C)OC(C)C2)nc2ccccn2c1=O` (stereo unspecified)?
Hck-Nef inh: 17; Runt-CBFb FRET: 94*; RanGTP-Impb inh: inconclusive; CaV13 ICDI inh: -15; Runt-SMMHC FRET: 121*; Runt-CBFb TRFRET: 11

Results for CCCCCCc1cc2cc(C(=O)Nc3ccc(OC)cc3)c(=O)oc2cc1O ?
Hck-Nef inh: 28; Runt-CBFb FRET: 65*; RanGTP-Impb inh: 41*; CaV13 ICDI inh: -3; Runt-SMMHC FRET: 102; Runt-CBFb TRFRET: -12

Results for Cc1ccc(-c2csc3nc[nH]c(=O)c23)cc1 ?
Hck-Nef inh: 5; Runt-CBFb FRET: 1; RanGTP-Impb inh: 1; CaV13 ICDI inh: -5; Runt-SMMHC FRET: 0

How did CN(C)c1cccc(C(=O)OCc2cc(=O)oc3cc(O)ccc23)c1 do in these assays?
Hck-Nef inh: 24; Runt-CBFb FRET: 85*; RanGTP-Impb inh: inconclusive; CaV13 ICDI inh: -4; Runt-SMMHC FRET: 81*; Runt-CBFb TRFRET: 52*

How did COc1ccc(-n2nnnc2SCC(=O)N2CCOCC2)cc1 do in these assays?
Hck-Nef inh: 20; Runt-CBFb FRET: 0; RanGTP-Impb inh: 7; CaV13 ICDI inh: -7; Runt-SMMHC FRET: -2

What do the screens show for `CCc1nc2sc3c(O)cc(=O)[nH]c3c2cc1C`?
Hck-Nef inh: 12; Runt-CBFb FRET: 52*; RanGTP-Impb inh: -1; CaV13 ICDI inh: -2; Runt-SMMHC FRET: 56; Runt-CBFb TRFRET: 54*

How did Cc1[nH]n(-c2ccccc2)c(=O)c1C=Nc1ccc(S(=O)(=O)N=C(N)N)cc1 do in these assays?
Hck-Nef inh: 18; Runt-CBFb FRET: -1; RanGTP-Impb inh: -1; CaV13 ICDI inh: 0; Runt-SMMHC FRET: -3

Results for Fc1ccc(C2CC(c3ccco3)=Nc3ccccc3S2)cc1 (stereo unspecified) ?
Hck-Nef inh: -28; Runt-CBFb FRET: 51*; RanGTP-Impb inh: 3; CaV13 ICDI inh: -4; Runt-SMMHC FRET: 34; Runt-CBFb TRFRET: -5

How did COc1ccc(CN2C(=O)C(C)Nc3ncnc(N4CCOCC4)c32)cc1 (stereo unspecified) do in these assays?
CaV13 ICDI inh: -5

What do the screens show for `CC(C)C(=O)N(c1cc2sc(=O)oc2c2ccccc12)S(=O)(=O)c1cccs1`?
Hck-Nef inh: 0; Runt-CBFb FRET: 32; RanGTP-Impb inh: -3; CaV13 ICDI inh: -8

Results for Cc1ccc(Cn2c(SCCN3CCCCC3)nc3c2c(=O)[nH]c(=O)n3C)cc1 ?
Hck-Nef inh: -3; Runt-CBFb FRET: 50*; RanGTP-Impb inh: 0; CaV13 ICDI inh: inconclusive; Runt-SMMHC FRET: 38; Runt-CBFb TRFRET: 25

Results for CCCC(C(=O)NC1CCCC1)N(C(=O)Cn1nnc(-c2ccc(C)o2)n1)c1ccccc1OC (stereo unspecified) ?
Hck-Nef inh: 0; Runt-CBFb FRET: 53*; RanGTP-Impb inh: 0; CaV13 ICDI inh: -7; Runt-SMMHC FRET: 3; Runt-CBFb TRFRET: -15

What do the screens show for `O=C(C#Cc1cccc([N+](=O)[O-])c1)c1ccccc1`?
Hck-Nef inh: 7; Runt-CBFb FRET: 51*; RanGTP-Impb inh: 0; Runt-SMMHC FRET: 30; Runt-CBFb TRFRET: 28

How did O=[N+]([O-])c1ccc(C2CC(c3ccccc3)=Nc3ccccc3S2)cc1 (stereo unspecified) do in these assays?
Hck-Nef inh: 20; Runt-CBFb FRET: 56*; RanGTP-Impb inh: -2; CaV13 ICDI inh: -18; Runt-SMMHC FRET: -3; Runt-CBFb TRFRET: 20

Screens deposited in PubChem by several laboratories.
